Results published in ChEMBL document CHEMBL4706714 (Bioorg Med Chem, 2021).
pIC50, pKi: −log10 of the molar value. Active and inactive are the calls of the source. The calls are words filed in the database; no cut-off is given here.

Assays:
[1] = Cytotoxicity against Chinese Hamster MTXRII-OuaR2-4 R2 cells assessed as reduction in cell proliferation after 96 hrs by CellTiter-blue assay; assay type: cell-based; conditions: Cricetulus griseus, R2, 96 h
KB [2] = assay: Antiproliferative activity against human KB cells assessed as reduction in cell viability after 96 hrs by CellTiter-blue assay; assay type: functional, cell-based
KB [3] = assay: Antiproliferative activity against human KB cells assessed as reduction in cell viability after 96 hrs in presence of folic acid by CellTiter-blue assay; assay type: functional, cell-based
How it was run: (§1)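 Cells grown in folate-free RPMI with 10% dialyzed FBS, 2 nM leucovorin, 2 mM L-glutamine; 2500–5000 cells/well, inhibitors 0–1000 nM, with 200 nM folic acid added in parallel wells to block FR uptake.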

IGROV-1 [4] = assay: Antiproliferative activity against human IGROV1 cells assessed as reduction in cell viability after 96 hrs by CellTiter-blue assay; assay type: functional, cell-based; conditions: IGROV-1, 96 h
IGROV-1 [5] = assay: Antiproliferative activity against human IGROV1 cells assessed as reduction in cell viability after 96 hrs in presence of folic acid by CellTiter-blue assay; assay type: functional, cell-based; conditions: IGROV-1, 96 h; how it was run: as §1
[6] = Inhibition of human full length N-terminal His-tagged GARFTase expressed in Chinese Hamster MTXRII-OuaR2-4 R2 cells assessed as reduction in THF formation using 10-CHOTHF as substrate by spectrophotometric method
[7] = target: T1, Bifunctional purine biosynthesis protein ATIC (Homo sapiens, UniProt P31939); assay: Inhibition of human full length N-terminal His-tagged ATIC expressed in Chinese Hamster MTXRII-OuaR2-4 R2 cells assessed as reduction in THF formation using 10-CHOTHF as substrate by spectrophotometric method
Target sequence in this assay (P31939 whole entry): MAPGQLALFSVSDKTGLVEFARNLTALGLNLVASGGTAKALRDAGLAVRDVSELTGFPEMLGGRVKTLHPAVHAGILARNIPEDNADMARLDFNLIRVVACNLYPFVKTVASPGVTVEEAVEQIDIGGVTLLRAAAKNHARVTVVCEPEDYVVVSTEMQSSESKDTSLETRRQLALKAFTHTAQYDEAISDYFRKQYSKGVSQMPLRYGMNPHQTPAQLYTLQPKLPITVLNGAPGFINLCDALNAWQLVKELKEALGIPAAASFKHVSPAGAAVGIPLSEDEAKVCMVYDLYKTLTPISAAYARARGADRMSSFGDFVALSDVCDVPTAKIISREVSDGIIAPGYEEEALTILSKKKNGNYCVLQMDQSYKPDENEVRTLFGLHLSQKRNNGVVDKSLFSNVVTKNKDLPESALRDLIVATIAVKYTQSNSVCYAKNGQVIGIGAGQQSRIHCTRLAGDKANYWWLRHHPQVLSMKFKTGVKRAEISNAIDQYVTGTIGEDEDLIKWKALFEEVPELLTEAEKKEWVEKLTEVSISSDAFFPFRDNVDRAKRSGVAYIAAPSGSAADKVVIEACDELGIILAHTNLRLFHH

KB [8] = assay: Antiproliferative activity against human KB cells assessed as reduction in cell viability after 96 hrs in presence of thymidine by CellTiter-blue assay; assay type: functional, cell-based
How it was run: (§2)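 KB cells, 4000 cells/well, in folate-free RPMI 1640 with 10% dialyzed FBS and 2 nM leucovorin. A range of drug concentrations was co-incubated with adenosine (60 μM) or thymidine (10 μM) for 96 h at 37 °C. Proliferation was read by CellTiter-blue fluorescence. Data are representative of at least triplicate experiments.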

KB [9] = assay: Antiproliferative activity against human KB cells assessed as reduction in cell viability after 96 hrs in presence of adenosine by CellTiter-blue assay; assay type: functional, cell-based; how it was run: as §2
[10] = target: Folate receptor alpha (Homo sapiens) (UniProt P15328); assay: Displacement of [3H]-folic acid from human FRalpha expressed in Chinese Hamster MTXRII-OuaR2-4 R2 cells after 15 mins by liquid scintillation counting method; assay type: cell-based
Chain of Folate receptor alpha (Homo sapiens) (P15328 25-234 limits assumed): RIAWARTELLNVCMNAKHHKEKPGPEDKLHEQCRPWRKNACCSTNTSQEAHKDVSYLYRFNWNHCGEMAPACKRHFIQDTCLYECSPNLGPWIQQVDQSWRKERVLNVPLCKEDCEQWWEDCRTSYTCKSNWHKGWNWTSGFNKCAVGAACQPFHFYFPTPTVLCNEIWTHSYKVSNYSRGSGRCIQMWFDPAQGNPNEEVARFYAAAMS
How it was run: (§3)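 RT16 (FRα) or D4 (FRβ) CHO transfectants, 1 × 10^6 cells, adhered 24 h; washed at 4 °C with DPBS, pH 3.5 acetate buffer to strip bound folate, then HBS pH 7.4. Incubated 15 min at 0 °C with 50 nM [3H]folic acid plus competitor 0–1 μM; bound label per mg protein (Folin-phenol).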

[11] = target: Folate receptor beta (Homo sapiens) (UniProt P14207); assay: Displacement of [3H]-folic acid from human FRbeta expressed in Chinese Hamster MTXRII-OuaR2-4 R2 cells after 15 mins by liquid scintillation counting method; assay type: cell-based; how it was run: as §3
Chain of Folate receptor beta (Homo sapiens) (P14207 17-230 limits assumed): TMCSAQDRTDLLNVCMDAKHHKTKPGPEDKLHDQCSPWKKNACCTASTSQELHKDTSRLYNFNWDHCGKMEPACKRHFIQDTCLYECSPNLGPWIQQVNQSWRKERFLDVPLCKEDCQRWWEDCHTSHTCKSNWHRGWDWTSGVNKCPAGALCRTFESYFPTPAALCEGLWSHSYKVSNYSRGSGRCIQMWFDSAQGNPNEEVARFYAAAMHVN

IGROV-1 [12] = assay: Inhibition of GARFTase in human IGROV1 assessed as increase in GAR level at 1 uM after 48 hrs by LC-MS/MS analysis
How it was run: (§4)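 NCI-IGROV1 ovarian cells in folate-free RPMI, 10% FBS, 2 mM L-glutamine, five replicate dishes, adhered 24 h; medium replaced and 1 μM inhibitor or DMSO vehicle added for 48 h. Extracted metabolites measured by reverse-phase LC-MS, negative ion mode, identified by exact mass and retention time against standards; normalized to cell protein; expressed relative to vehicle control.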

IGROV-1 [13] = assay: Inhibition of GARFTase in human IGROV1 assessed as decrease in fGAR level at 1 uM after 48 hrs by LC-MS/MS analysis relative to control; how it was run: as §4
[14] = target: T1, Bifunctional purine biosynthesis protein ATIC; assay: Inhibition of AICARFTase in human IGROV1 assessed as decrease in ZMP level at 1 uM after 48 hrs by LC-MS/MS analysis relative to control; conditions: IGROV-1; how it was run: as §4
Target sequence in this assay (P31939 whole entry, looked up): as the sequence (P31939 whole entry) above

[15] = Inhibition of de nova purine biosynthesis in human IGROV1 assessed as decrease in IMP level at 1 uM after 48 hrs by LC-MS/MS analysis relative to control; assay type: functional; conditions: IGROV-1; how it was run: as §4
[16] = Inhibition of de nova purine biosynthesis in human IGROV1 assessed as decrease in ATP level at 1 uM after 48 hrs by LC-MS/MS analysis relative to control; assay type: functional; conditions: IGROV-1; how it was run: as §4
[17] = Inhibition of de nova purine biosynthesis in human IGROV1 assessed as decrease in ADP level at 1 uM after 48 hrs by LC-MS/MS analysis relative to control; assay type: functional; conditions: IGROV-1; how it was run: as §4
IGROV-1 [18] = assay: Inhibition of de nova purine biosynthesis in human IGROV1 assessed as decrease in AMP level at 1 uM after 48 hrs by LC-MS/MS analysis; assay type: functional; how it was run: as §4

| Structure (SMILES) | pIC50 [1] | pIC50 (KB [2]) | pIC50 (KB [3]) | pIC50 (IGROV-1 [4]) | pIC50 (IGROV-1 [5]) | pKi [6] | pKi [7] | Activity (KB [8]) | Activity (KB [9]) | Activity [10] [%] | Activity [11] [%] | fold change (FC) (IGROV-1 [12]) | inhibition (IGROV-1 [13]) [%] | inhibition [14] | inhibition at 1 µM [15] [%] | inhibition at 1 µM [16] [%] | inhibition at 1 µM [17] [%] | inhibition (IGROV-1 [18]) |
| --- | --- | --- | --- | --- | --- | --- | --- | --- | --- | --- | --- | --- | --- | --- | --- | --- | --- | --- |
| Nc1nc2sc(CCCCc3csc(C(=O)N[C@@H](CCC(=O)O)C(=O)O)c3)cc2c(=O)[nH]1 | < 6.00 | 8.16 | < 6.00 | 6.97 | < 6.00 | < 3.82 | 5.10 | Active | inactive |  |  |  |  |  |  |  |  |  |
| Nc1nc2sc(CCCc3csc(C(=O)N[C@@H](CCC(=O)O)C(=O)O)c3)cc2c(=O)[nH]1 | < 6.00 | 8.83 | < 6.00 | 7.06 | < 6.00 |  | 4.70 | Active | inactive |  |  |  |  |  |  |  |  |  |
| Nc1nc2sc(CCCCc3ccc(C(=O)N[C@@H](CCC(=O)O)C(=O)O)s3)cc2c(=O)[nH]1 | < 6.00 | 8.68 | < 6.00 | 7.99 | < 6.00 | 5.87 | 5.29 | Active | inactive | 89 | 60 | 150 | 50 | Active | 60 | 75 | 60 | Active |
| Nc1nc2sc(CCCc3ccc(C(=O)N[C@@H](CCC(=O)O)C(=O)O)s3)cc2c(=O)[nH]1 | < 6.00 | 8.85 | < 6.00 | 7.27 | < 6.00 | 5.09 | 4.84 | Active | inactive | 89 | 60 | 150 | 75 | Active | 60 | 75 | 60 | Active |
| Nc1nc2[nH]cc(CCCCc3ccc(C(=O)N[C@@H](CCC(=O)O)C(=O)O)cc3)c2c(=O)[nH]1 |  |  |  |  |  |  |  | Active | inactive |  |  |  |  |  |  |  |  |  |
| Nc1nc2[nH]c(CCCc3ccc(C(=O)N[C@@H](CCC(=O)O)C(=O)O)s3)cc2c(=O)[nH]1 |  |  |  |  |  |  |  |  |  |  |  | 150 | 99 | 50% | 60 | 75 | 60 | Active |
| Nc1nc2sc(CCCc3cc(C(=O)N[C@@H](CCC(=O)O)C(=O)O)cs3)cc2c(=O)[nH]1 | < 6.00 | 8.74 | < 6.00 | 7.59 | < 6.00 | 6.04 | 5.08 | Active | inactive |  |  |  |  |  |  |  |  |  |
| Nc1nc2sc(CCCCc3cc(C(=O)N[C@@H](CCC(=O)O)C(=O)O)cs3)cc2c(=O)[nH]1 | < 6.00 | 8.32 | < 6.00 | < 6.00 | < 6.00 | 6.82 | 5.97 | Active | inactive |  |  |  |  |  |  |  |  |  |
| Nc1nc2[nH]cc(CCc3ccc(C(=O)N[C@@H](CCC(=O)O)C(=O)O)cc3)c2c(=O)[nH]1 [PEMETREXED] |  |  |  |  |  | < 3.82 |  |  |  |  |  |  |  |  |  |  |  |  |
| Nc1nc2sc(CCCCc3ccc(C(=O)N[C@@H](CCC(=O)O)C(=O)O)cc3)cc2c(=O)[nH]1 | < 6.00 |  | < 6.00 |  | < 6.00 |  | 5.02 | Active | inactive |  |  |  |  |  |  |  |  |  |
| Nc1nc2sc(CCCCc3ccc(C(=O)N[C@@H](CCC(=O)O)C(=O)O)o3)cc2c(=O)[nH]1 | < 6.00 | 8.10 | < 6.00 | < 6.00 | < 6.00 | 4.97 | 4.61 | Active | inactive | 89 | 60 |  |  |  |  |  |  |  |
